Legend:
Type in all cases: functional
[1] = system: NCI/ADR-RES; test: Cytotoxicity against human NCI/ADR-RES cells by SRB assay
Method in brief: (§1)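 NCI 60 human tumor cell line panel, sulforhodamine B (SRB) protein-stain read-out. Compounds were first screened at a single dose of 10^-5 M, and selected compounds were then tested in a five-dose format. GI50 is the drug concentration giving a 50% reduction in net protein increase relative to control cells.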

[2] = Cytotoxicity against human HCT15 cells by SRB assay; conditions: HCT-15; method in brief: as §1
[3] = system: CAKI-1; test: Cytotoxicity against human CAKI-1 cells by SRB assay; method in brief: as §1
[4] = system: A549; test: Cytotoxicity against human A549 cells by SRB assay; method in brief: as §1
[5] = system: SK-MEL-2; test: Cytotoxicity against human SK-MEL-2 cells by SRB assay; method in brief: as §1
[6] = Cytotoxicity against human OVCAR3 cells by SRB assay; conditions: OVCAR-3; method in brief: as §1
[7] = Cytotoxicity against human RPMI8226 cells by SRB assay; conditions: RPMI-8226; method in brief: as §1
[8] = Cytotoxicity against human OVCAR4 cells by SRB assay; conditions: OVCAR-4; method in brief: as §1
[9] = Cytotoxicity against human SF539 cells by SRB assay; conditions: SF-539; method in brief: as §1
[10] = Cytotoxicity against human COLO205 cells by SRB assay; conditions: COLO 205; method in brief: as §1
[11] = system: SK-MEL-28; test: Cytotoxicity against human SK-MEL-28 cells by SRB assay; method in brief: as §1
[12] = system: U-251; test: Cytotoxicity against human U251 cells by SRB assay; method in brief: as §1
[13] = Cytotoxicity against human HL-60(TB) cells by SRB assay
Method in brief: (§2)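 NCI 60-cell-line panel using sulforhodamine B protein stain. Initial single-dose screen at 10^-5 M, then five-dose testing. GI50 is the drug concentration giving a 50% reduction in net protein increase relative to control cells.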

[14] = system: MCF7; test: Cytotoxicity against human MCF7 cells by SRB assay; method in brief: as §1
[15] = Cytotoxicity against human HCC2998 cells by SRB assay; conditions: HCC 2998; method in brief: as §1
[16] = system: SK-MEL-5; test: Cytotoxicity against human SK-MEL-5 cells by SRB assay; method in brief: as §1
[17] = Cytotoxicity against human SKOV3 cells by SRB assay; conditions: SK-OV-3; method in brief: as §1
[18] = system: K562; test: Cytotoxicity against human K562 cells by SRB assay; method in brief: as §1
[19] = system: NCI-H522; test: Cytotoxicity against human NCI-H522 cells by SRB assay; method in brief: as §1
[20] = system: MDA-MB-231; test: Cytotoxicity against human MDA-MB-231 cells by SRB assay; method in brief: as §1
[21] = Cytotoxicity against human Hs578T cells by SRB assay; conditions: Hs-578T; method in brief: as §1
[22] = Cytotoxicity against human UO31 cells by SRB assay; conditions: UO-31; method in brief: as §1
[23] = Cytotoxicity against human SNB19 cells by SRB assay; conditions: SNB-19; method in brief: as §1
[24] = Cytotoxicity against human HOP62 cells by SRB assay; conditions: HOP-62; method in brief: as §1
[25] = system: MDA-MB-435; test: Cytotoxicity against human MDA-MB-435 cells by SRB assay; method in brief: as §1
[26] = Cytotoxicity against human MOLT4 cells by SRB assay; conditions: MOLT-4; method in brief: as §1
[27] = system: 786-0; test: Cytotoxicity against human 786-0 cells by SRB assay; method in brief: as §1
[28] = Cytotoxicity against human SF268 cells by SRB assay; conditions: SF-268; method in brief: as §1
[29] = system: KM12; test: Cytotoxicity against human KM12 cells by SRB assay; method in brief: as §1
[30] = system: M14; test: Cytotoxicity against human M14 cells by SRB assay; method in brief: as §1
[31] = Cytotoxicity against human SNB75 cells by SRB assay; conditions: SNB-75; method in brief: as §1
[32] = Cytotoxicity against human HCT116 cells by SRB assay; conditions: HCT-116; method in brief: as §1
[33] = Cytotoxicity against human SW620 cells by SRB assay; conditions: SW-620; method in brief: as §1
[34] = system: SR; test: Cytotoxicity against human SR cells by SRB assay; method in brief: as §1
[35] = Cytotoxicity against human SF295 cells by SRB assay; conditions: SF-295; method in brief: as §1
[36] = system: MDA-MB-468; test: Cytotoxicity against human MDA-MB-468 cells by SRB assay; method in brief: as §1
[37] = system: A498; test: Cytotoxicity against human A498 cells by SRB assay; method in brief: as §1
[38] = system: HT-29; test: Cytotoxicity against human HT-29 cells by SRB assay; method in brief: as §1
[39] = system: ACHN; test: Cytotoxicity against human ACHN cells by SRB assay; method in brief: as §1
[40] = system: CCRF-CEM; test: Cytotoxicity against human CCRF-CEM cells by SRB assay; method in brief: as §1
[41] = Cytotoxicity against human IGROV1 cells by SRB assay; conditions: IGROV-1; method in brief: as §2
[42] = Cytotoxicity against human HOP92 cells by SRB assay; conditions: HOP-92; method in brief: as §1
[43] = Cytotoxicity against human UACC62 cells by SRB assay; conditions: UACC-62; method in brief: as §1
[44] = Cytotoxicity against human LOXIMVI cells by SRB assay; conditions: LOX IMVI; method in brief: as §2
[45] = system: NCI-H23; test: Cytotoxicity against human NCI-H23 cells by SRB assay; method in brief: as §1

Work on `COc1ccc(/C=C/c2cc(OC)cc(OC)c2/C=C(\C#N)c2ccccc2OC)cc1` yielded a GI50 [1] of 0.71 µM, a GI50 [2] of 0.76 µM and a GI50 [3] of 2.2 µM. It also gave a GI50 [4] of 3.56 µM, a GI50 [5] of 2.13 µM and a GI50 [6] of 1.38 µM. It also gave a GI50 [7] of 2.85 µM, a GI50 [8] of 3.59 µM and a GI50 [9] of 1.55 µM. The GI50 [10] was 2.28 µM, the GI50 [11] was 4.22 µM and the GI50 [12] was 2.77 µM. For the same compound, the GI50 [13] was 0.58 µM, the GI50 [14] was 0.72 µM and the GI50 [15] was 5.47 µM. For the same compound, the GI50 [16] was 2.44 µM, the GI50 [17] was 4.73 µM and the GI50 [18] was 0.43 µM. The GI50 [19] was 0.25 µM, the GI50 [20] was 2.83 µM and the GI50 [21] was 1.34 µM. The GI50 [22] was 3.44 µM, the GI50 [23] was 8.77 µM and the GI50 [24] was 2.79 µM. For the same compound, the GI50 [25] was 0.28 µM, the GI50 [26] was 3.3 µM and the GI50 [27] was 3.25 µM. The GI50 [28] was 4.18 µM, the GI50 [29] was 0.64 µM and the GI50 [30] was 1.14 µM. The GI50 [31] was 2.28 µM, the GI50 [32] was 1.29 µM and the GI50 [33] was 0.71 µM. For the same compound, the GI50 [34] was 0.28 µM, the GI50 [35] was 2.51 µM and the GI50 [36] was 1.7 µM. It also gave a GI50 [37] of 1.37 µM, a GI50 [38] of 0.48 µM and a GI50 [39] of 4.25 µM. It also gave a GI50 [40] of 2.24 µM and a GI50 [41] of 5.28 µM.
Compound `COc1ccc(/C=C\c2cc(OC)c(OC)c(OC)c2)cc1O` [COMBRETASTATIN A4] has a GI50 [2] of 0.004 µM, a GI50 [3] of 0.026 µM and a GI50 [4] of 0.016 µM. For the same compound, the GI50 [5] was 0.004 µM, the GI50 [6] was 0.002 µM and the GI50 [7] was 0.003 µM. The GI50 [8] was 0.014 µM, the GI50 [9] was 0.003 µM and the GI50 [10] was 0.1 µM. The GI50 [11] was 0.008 µM, the GI50 [12] was 0.004 µM and the GI50 [42] was 0.003 µM. It also gave a GI50 [13] of 0.002 µM, a GI50 [43] of 0.006 µM and a GI50 [15] of 0.063 µM. For the same compound, the GI50 [16] was 0.004 µM, the GI50 [17] was 0.059 µM and the GI50 [18] was 0.002 µM. It also gave a GI50 [19] of 0.002 µM, a GI50 [22] of 0.019 µM and a GI50 [23] of 0.004 µM. For the same compound, the GI50 [24] was 0.003 µM, the GI50 [26] was 0.003 µM and the GI50 [44] was 0.003 µM. For the same compound, the GI50 [27] was 0.1 µM, the GI50 [28] was 0.006 µM and the GI50 [29] was 0.005 µM. For the same compound, the GI50 [30] was 0.003 µM, the GI50 [31] was 0.008 µM and the GI50 [32] was 0.003 µM. For the same compound, the GI50 [33] was 0.003 µM, the GI50 [34] was 0.003 µM and the GI50 [35] was 0.004 µM. The GI50 [37] was 0.006 µM, the GI50 [38] was 0.1 µM and the GI50 [39] was 0.006 µM. It also gave a GI50 [40] of 0.003 µM, a GI50 [41] of 0.015 µM and a GI50 [45] of 0.003 µM.
For `COc1ccc(/C=C(\C#N)c2cc(OC)cc(OC)c2)cc1`, the GI50 [1] was 0.27 µM, the GI50 [2] was 0.33 µM and the GI50 [3] was 0.54 µM. It also gave a GI50 [4] of 0.38 µM, a GI50 [5] of 0.88 µM and a GI50 [6] of 0.3 µM. It also gave a GI50 [7] of 0.33 µM, a GI50 [8] of 0.73 µM and a GI50 [9] of 0.22 µM. The GI50 [10] was 0.27 µM, the GI50 [11] was 0.49 µM and the GI50 [12] was 0.343 µM. It also gave a GI50 [13] of 0.28 µM, a GI50 [43] of 0.4 µM and a GI50 [14] of 0.31 µM. It also gave a GI50 [15] of 0.34 µM, a GI50 [16] of 0.27 µM and a GI50 [17] of 0.37 µM. For the same compound, the GI50 [18] was 0.31 µM, the GI50 [19] was 0.09 µM and the GI50 [20] was 0.43 µM. The GI50 [21] was 0.31 µM, the GI50 [22] was 0.49 µM and the GI50 [23] was 0.98 µM. The GI50 [24] was 0.51 µM, the GI50 [25] was 0.17 µM and the GI50 [26] was 0.43 µM. For the same compound, the GI50 [44] was 0.58 µM, the GI50 [27] was 0.42 µM and the GI50 [28] was 0.84 µM. The GI50 [29] was 0.38 µM, the GI50 [30] was 0.28 µM and the GI50 [31] was 0.29 µM. The GI50 [32] was 0.33 µM, the GI50 [33] was 0.42 µM and the GI50 [34] was 0.29 µM. It also gave a GI50 [35] of 0.22 µM, a GI50 [36] of 0.29 µM and a GI50 [37] of 0.25 µM. For the same compound, the GI50 [38] was 0.28 µM, the GI50 [39] was 0.53 µM and the GI50 [40] was 0.32 µM. It also gave a GI50 [41] of 0.53 µM and a GI50 [45] of 0.53 µM.
